Assays:
[1] = Growth inhibition of human OVCAR4 cells after 48 hrs by coulter counting analysis; format: functional; conditions: OVCAR-4, 48 h
How it was run: (§1)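 Five-dose NCI-60 follow-up, 0.01–100 µM, made from DMSO stock in buffered saline (final DMSO <1%), in duplicate wells. Cells in RPMI 1640 with 10% FBS at 6×10^4 cells/ml, 37 °C, 5% CO2, 48 h. Cells diluted tenfold in saline, Coulter-counted and corrected for dilution. GI50, TGI and LC50 taken from log concentration–percent growth curves.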

SK-OV-3 = test: Growth inhibition of human SKOV3 cells after 48 hrs by coulter counting analysis; format: functional; conditions: SK-OV-3, 48 h; how it was run: as §1
ACHN = test: Growth inhibition of human ACHN cells after 48 hrs by coulter counting analysis; format: functional
How it was run: (§2)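 NCI five-dose screen at 0.01-100 µM, diluted from DMSO stocks in buffered saline (final DMSO <1%). Cells at 6×10^4 cells/ml in RPMI 1640 with 10% FBS, in duplicate wells, at 37 °C under 5% CO2 for 48 h. Cells diluted tenfold in saline and Coulter-counted. GI50, TGI and LC50 taken from log concentration-growth inhibition curves.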

CAKI-1 = test: Growth inhibition of human CAKI-1 cells after 48 hrs by coulter counting analysis; format: functional; conditions: CAKI-1, 48 h; how it was run: as §2
TK-10 = test: Growth inhibition of human TK10 cells after 48 hrs by coulter counting analysis; format: functional; conditions: TK-10, 48 h
How it was run: (§3)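 NCI five-dose screen, 0.01-100 µM, from DMSO stocks diluted in buffer saline (final DMSO <1%). Cells grown in RPMI 1640 + 10% FBS, seeded at 6×10^4 cells/ml, in duplicate wells. Exposure 48 h at 37 °C, 5% CO2. Cells diluted 10-fold in saline and counted by Coulter counter. GI50 derived from log concentration–percent growth inhibition curves. Controls carried matching PBS/saline/DMSO.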

[2] = Growth inhibition of human UO31 cells after 48 hrs by coulter counting analysis; format: functional; conditions: UO-31, 48 h; how it was run: as §3
PC-3 = test: Growth inhibition of human PC3 cells after 48 hrs by coulter counting analysis; format: functional; conditions: PC-3, 48 h; how it was run: as §1
MCF7 = test: Growth inhibition of human MCF7 cells after 48 hrs by coulter counting analysis; format: functional; conditions: MCF7, 48 h; how it was run: as §2
T47D = test: Growth inhibition of human T47D cells after 48 hrs by coulter counting analysis; format: functional; how it was run: as §1
MDA-MB-468 = test: Growth inhibition of human MDA-MB-468 cells after 48 hrs by coulter counting analysis; format: functional; conditions: MDA-MB-468, 48 h; how it was run: as §1
[3] = Growth inhibition of human NCI60 cells after 48 hrs by coulter counting analysis; format: functional; conditions: NCI60, 48 h
How it was run: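 Five-dose screen (0.01-100 µM, DMSO-solubilized, under 1% DMSO final), cells in RPMI 1640 + 10% FBS at 6×10^4 cells/ml, duplicate wells, 37 °C, 5% CO2, 48 h. Cells then diluted tenfold in saline and counted by Coulter counter with dilution correction. Controls held buffer/saline/DMSO at matching dilutions. GI50 derived from log concentration-percent growth inhibition curves.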

[4] = target: Cyclin-dependent kinase 2/cyclin E1 (Homo sapiens) (UniProt P24864+P24941); test: Inhibition of CDK2/Cyclin E1 (unknown origin) at 20 uM after 30 mins by scintillation counting analysis relative to control; format: protein-complex assay
How it was run: (§4)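 Recombinant kinases, cloned, expressed and purified in-house. Radiometric ³³P-ATP assay with kinase at ~10-50 nM final and 1-5 µg peptide or protein substrate. Compound at 20 µM final, in duplicate. Reaction started by adding ATP, run 30 min at ambient temperature, then spotted on P81 phosphocellulose. Plates washed in 1% phosphoric acid and counted by scintillation. No-substrate blank subtracted. Result is mean % activity change versus DMSO control.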

[5] = target: Cyclin-dependent kinase 4/cyclin D1 (Homo sapiens) (UniProt P11802+P24385); test: Inhibition of CDK4/Cyclin D1 (unknown origin) at 20 uM after 30 mins by scintillation counting analysis relative to control; format: protein-complex assay; how it was run: as §4
RPMI-8226 = test: Growth inhibition of human RPMI8226 cells after 48 hrs by coulter counting analysis; format: functional; conditions: RPMI-8226, 48 h; how it was run: as §1
A549 = test: Growth inhibition of human A549/ATCC cells after 48 hrs by coulter counting analysis; format: functional; conditions: A549, 48 h; how it was run: as §2
HOP-62 = test: Growth inhibition of human HOP62 cells after 48 hrs by coulter counting analysis; format: functional; conditions: HOP-62, 48 h; how it was run: as §2
NCI-H226 = test: Growth inhibition of human NCI-H226 cells after 48 hrs by coulter counting analysis; format: functional; conditions: NCI-H226, 48 h; how it was run: as §1
NCI-H23 = test: Growth inhibition of human NCI-H23 cells after 48 hrs by coulter counting analysis; format: functional; conditions: NCI-H23, 48 h; how it was run: as §1
NCI-H322M = test: Growth inhibition of human NCI-H322M cells after 48 hrs by coulter counting analysis; format: functional; how it was run: as §1
NCI-H522 = test: Growth inhibition of human NCI-H522 cells after 48 hrs by coulter counting analysis; format: functional; conditions: NCI-H522, 48 h; how it was run: as §1
COLO 205 = test: Growth inhibition of human COLO205 cells after 48 hrs by coulter counting analysis; format: functional; conditions: COLO 205, 48 h; how it was run: as §2
[6] = Growth inhibition of human HCC2998 cells after 48 hrs by coulter counting analysis; format: functional; conditions: HCC 2998, 48 h; how it was run: as §2
HCT-116 = test: Growth inhibition of human HCT116 cells after 48 hrs by coulter counting analysis; format: functional; conditions: HCT-116, 48 h; how it was run: as §2
[7] = Growth inhibition of human HCT15 cells after 48 hrs by coulter counting analysis; format: functional; conditions: HCT-15, 48 h; how it was run: as §2
HT-29 = test: Growth inhibition of human HT-29 cells after 48 hrs by coulter counting analysis; format: functional; conditions: HT-29, 48 h; how it was run: as §2
[8] = Growth inhibition of human SF295 cells after 48 hrs by coulter counting analysis; format: functional; conditions: SF-295, 48 h; how it was run: as §1
[9] = Growth inhibition of human SF539 cells after 48 hrs by coulter counting analysis; format: functional; conditions: SF-539, 48 h; how it was run: as §1
SNB-75 = test: Growth inhibition of human SNB75 cells after 48 hrs by coulter counting analysis; format: functional; conditions: SNB-75, 48 h; how it was run: as §1
MDA-MB-435 = test: Growth inhibition of human MDA-MB-435 cells after 48 hrs by coulter counting analysis; format: functional; conditions: MDA-MB-435, 48 h; how it was run: as §2
SK-MEL-28 = test: Growth inhibition of human SK-MEL-28 cells after 48 hrs by coulter counting analysis; format: functional; conditions: SK-MEL-28, 48 h; how it was run: as §1
SK-MEL-5 = test: Growth inhibition of human SK-MEL-5 cells after 48 hrs by coulter counting analysis; format: functional; conditions: SK-MEL-5, 48 h; how it was run: as §1
[10] = Growth inhibition of human UACC257 cells after 48 hrs by coulter counting analysis; format: functional; conditions: UACC-257, 48 h; how it was run: as §3
IGROV-1 = test: Growth inhibition of human IGROV1 cells after 48 hrs by coulter counting analysis; format: functional; conditions: IGROV-1, 48 h; how it was run: as §2
[11] = Growth inhibition of human OVCAR3 cells after 48 hrs by coulter counting analysis; format: functional; conditions: OVCAR-3, 48 h; how it was run: as §1
K562 = test: Growth inhibition of human K562 cells after 48 hrs by coulter counting analysis; format: functional; conditions: K562, 48 h; how it was run: as §2

SMILES	GI50 [1] [µM]	GI50 (SK-OV-3) [µM]	GI50 (ACHN) [µM]	GI50 (CAKI-1) [µM]	GI50 [2] [µM]	GI50 (PC-3) [µM]	GI50 (MCF7) [µM]	GI50 (T47D) [µM]	GI50 (MDA-MB-468) [µM]	LC50 [3] [µM]	TGI [3] [µM]	inhibition [4] [%]	inhibition [5] [%]	GI50 (RPMI-8226) [µM]	GI50 (A549) [µM]	GI50 (HOP-62) [µM]	GI50 (NCI-H226) [µM]	GI50 (NCI-H23) [µM]	GI50 (NCI-H322M) [µM]	GI50 (NCI-H522) [µM]	other results
COc1ccccc1/C=C/C(=O)c1c(O)cc2occc2c1OC	> 100	21.3	30	> 100	> 100	> 100	9.56	55.9	10.3	100	89.1	6	0	23.5	> 100	19.3	25.1	22.4	> 100	> 100	GI50 (TK-10): 21.9 µM; GI50 (COLO 205): > 100 µM; GI50 [6]: > 100 µM; GI50 (HCT-116): 40.4 µM; GI50 [7]: > 100 µM; GI50 (HT-29): > 100 µM; GI50 [8]: 16.6 µM; GI50 [9]: 24.3 µM; GI50 (SNB-75): 7.49 µM; GI50 (MDA-MB-435): 5.69 µM; GI50 (SK-MEL-28): > 100 µM; GI50 (SK-MEL-5): > 100 µM; GI50 [10]: > 100 µM; GI50 (IGROV-1): 26 µM; GI50 [11]: 47.4 µM
COc1c2ccoc2c(/C=C/C=O)c2oc(-c3ccccc3)cc(=O)c12	3.2	6.34	20.8	15.4	3.63	3.23	2.72	2.14	7.02	87.1	35.5	6	0	2.24	21.5	2.49	4.14	2.44	9.69	17.6	GI50 (K562): 3.21 µM; GI50 (COLO 205): 27.7 µM; GI50 [6]: 16.1 µM; GI50 (HCT-116): 1.7 µM; GI50 [7]: 2.52 µM; GI50 (HT-29): 25.1 µM; GI50 [8]: 13.6 µM; GI50 [9]: 3.59 µM; GI50 (SNB-75): 8.3 µM; GI50 (MDA-MB-435): 4.83 µM; GI50 (SK-MEL-28): 2.73 µM; GI50 (SK-MEL-5): 3.04 µM; GI50 [10]: 11.5 µM; GI50 (IGROV-1): 17.5 µM; GI50 [11]: 5.19 µM
COc1c(C(=O)/C=C/c2ccc(Cl)cc2)c(O)c(Br)c2occc12	3.28	1.11	5.09	3.35	2.59	2.94	2.36	3.38	2.13	87.1	28.8	5	15	2.78	6.72	6.82	2.84	3.25	5.22	2.8	GI50 (TK-10): 3.48 µM; GI50 (K562): 2.88 µM; GI50 (COLO 205): 1.76 µM; GI50 [6]: 2.5 µM; GI50 (HCT-116): 2.83 µM; GI50 [7]: 3.43 µM; GI50 (HT-29): 4.11 µM; GI50 [8]: 6.67 µM; GI50 (SNB-75): 1.8 µM; GI50 (MDA-MB-435): 3.05 µM; GI50 (SK-MEL-28): 9.86 µM; GI50 (SK-MEL-5): 3.33 µM; GI50 [10]: 4.98 µM; GI50 (IGROV-1): 3.04 µM; GI50 [11]: 1.91 µM

Source: ChEMBL document CHEMBL3286372, “Design, synthesis and structure-activity relationship of novel semi-synthetic flavonoids as antiproliferative agents” (2014)
